# Screening data deposited in PubChem by Sanford-Burnham Center for Chemical Genomics.
# CCR6 antagonist: antagonists of human CCR6 receptor. P51684. inhibition, % at 20 µM. 340,000 tested, 0.49% active. AID 493098. CHO-K1 CCR6 PathHunter beta-arrestin, luminescence, CCL20-stimulated;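 active means compounds whose inhibition of the agonist-driven luminescence signal at 20 µM reaches about 50%, limit read from the data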;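 further: cells stimulated with CCL20 at 14 nM final; plate controls were DMSO with CCL20 for no effect and DMSO without agonist for full effect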
# Target sequence (P51684 whole entry, looked up): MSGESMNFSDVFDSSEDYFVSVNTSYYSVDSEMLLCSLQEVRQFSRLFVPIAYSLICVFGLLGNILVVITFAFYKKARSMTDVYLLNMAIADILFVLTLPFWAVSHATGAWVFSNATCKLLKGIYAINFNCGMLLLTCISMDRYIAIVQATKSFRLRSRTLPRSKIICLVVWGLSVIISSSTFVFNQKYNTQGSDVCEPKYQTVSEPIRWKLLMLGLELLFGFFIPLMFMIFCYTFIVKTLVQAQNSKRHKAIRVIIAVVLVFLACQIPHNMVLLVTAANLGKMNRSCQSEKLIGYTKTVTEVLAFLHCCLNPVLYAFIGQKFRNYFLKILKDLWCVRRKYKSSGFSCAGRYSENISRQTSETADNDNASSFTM
# CXCR6 inh: inhibitors of human CXCR6 receptor; CHO-K1 PathHunter CXCR6 beta-arrestin, luminescence; inhibition, % at 20 µM; 360,000 tested, 0.36% active; AID 602244; in the data active means inhibition above about 34%, passing the limit was not always enough;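 further: antagonist mode with CXCL16 agonist at 10 nM final; 0% = 10 nM CXCL16 with DMSO and 100% = unstimulated wells without agonist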
# EBI2 block: antagonists of human EBI2 receptor; 360,000 tested, 0.81% active; P32249; EBI2 beta-arrestin recruitment, luminescence, 7a,25-OHC stimulated; inhibition, % at 5 µM; in the data active means inhibition above about 38%;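 further: enzyme fragment complementation signal reports receptor beta-arrestin coupling in cells; 0% = agonist plus DMSO wells and 100% = wells without agonist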
# APJ antagonist: antagonists of human APJ apelin receptor. 330,000 tested, 0.32% active. inhibition, % at 20 µM. AID 2521. P35414. CHO-K1 APJ beta-arrestin complementation, luminescence;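 active means inhibition above about 40% at 20 µM, limit read from the data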;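 further: cells challenged with 10 nM apelin-13 agonist together with compound; plate controls were apelin-13 plus DMSO wells for no effect and DMSO wells lacking apelin-13 for full effect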
# APJ ag: agonists of human APJ apelin receptor. AID 2520. CHO-K1 APJ PathHunter beta-arrestin, luminescence; 0% DMSO wells, 100% apelin. activation, % at 20 µM. P35414. 330,000 tested, 0.11% active;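 active means activation more than six SD over the plate average, tested at 20 µM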;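 further: 0% = DMSO alone and 100% = apelin-13 at 10 nM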
#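 Assay system – PathHunter CHO-K1 APJ (AGTRL-1) beta-arrestin reporter cells · Compound – one dose, 20 µM compound, 1% DMSO · Timing – compound 90 min 25 °C, reagent 1 h · Measured by – luminescence from split beta-galactosidase complementation, Galacton Star/Emerald II substrate · Measure – beta-arrestin recruitment to APJ as agonist activity, luminescent signal · Benchmarks – DMSO vs Apelin-13 10 nM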
# An asterisk follows results filed as active; nt = no result given. This is a sample that favours compounds with a hit; in the whole collection about 1.5% have one here.
SMILES,CCR6 antagonist,CXCR6 inh,EBI2 block,APJ antagonist,APJ ag
NS(=O)(=O)c1ccc(CCNc2ccn3nc(-c4ccccc4)cc3n2)cc1,nt,-4,10,nt,nt
Oc1ccc(COCc2ccccc2)c2cccnc12,11,5,7,-6,0
C(=C\c1sc(Nc2ccccc2)n[n+]1-c1ccccc1)/c1ccccc1,66*,26,-4,nt,nt
COc1ccc(CN(C)CC(=O)Nc2ccc(Cl)cc2C(F)(F)F)c(OC)c1,17,-1,6,11,-3
CCC(C)NC(=O)c1c(N)n(/N=C/c2ccccn2)c2nc3ccccc3nc12 (stereo unspecified),-17,-8,27,-13,-1
CC(C)(C)c1cc(C(=O)NCC(=O)OCC(=O)c2cccc([N+](=O)[O-])c2)cc(C(C)(C)C)c1,57*,34,-4,35,-8
O=C(CCCN1C(=O)/C(=C/c2ccccc2Cl)SC1=S)NNC(=O)c1ccccc1,16,11,42*,14,-4
CC(C)C[C@H]1CNC(=S)N1CC1CCCN1C[C@H](CC(C)C)N1C[C@H](Cc2ccc(O)cc2)N(CC2CCCCC2)C1=S (stereo partly specified),9,8,31,nt,nt
COc1ccc(/C=N/NC(=S)NC2CCS(=O)(=O)C2)cc1OC (stereo unspecified),0,-3,-2,-1,0
COc1ccc(N/N=C(/N=Nc2nc(C)cc(=O)[nH]2)c2ccccc2)cc1,47,33*,22,22,-4
N/C(Cc1ccc(Cl)cc1)=N\OC(=O)c1cccc2ccccc12,-2,-14,52*,-36,17
CCOc1ccc(/C=C2\SC(=S)N(Nc3ccccc3)C2=O)cc1OC,0,5,6,0,-2
COc1ccc(NC(=O)c2cc(C)cc(C)c2)cc1S(=O)(=O)N1CCCCC1,7,6,-2,-55,-1
CCCN(CCC)C(=O)c1cc([N+](=O)[O-])cc2c1-c1ccc([N+](=O)[O-])cc1C2=C(C#N)C#N,66*,nt,nt,11,5
C=C(CN(C)C)C(=O)c1ccc2c(c1)OCO2,109*,91*,34,nt,nt
O=C1NC[C@H](c2ccccc2)OC(=O)[C@H](Cc2ccc(F)cc2)CC/C=C/C[C@H]1CC(=O)N(CCO)Cc1ccccc1,33,48*,-25,nt,nt
Cc1cc(C)c(S(=O)(=O)Nc2ccc3c4c(cccc24)CC3)c(C)c1,17,11,46*,13,-1
Cc1c(Cl)cccc1N=C1NC(=O)CS1,nt,-1,0,nt,nt
O=C(/C=C/c1ccccn1)c1ccc(Br)cc1O,17,-1,13,nt,nt
O=C(NNC(=S)NC(=O)C12CC3CC(CC(C3)C1)C2)c1ccncc1,51*,31,6,28,-9
C=CCc1c(C)nc2c(-c3ccccc3)cnn2c1N1CCOCC1,12,0,8,nt,nt
COC(=O)c1ccc(CSc2nc3sc4c(c3c(=O)n2C)CCCC4)o1,14,4,-1,-11,2
COc1ccc2c(c1)c(=O)oc1c(C)c(OCc3cc(C(=O)O)oc3C)ccc12,56*,1,-1,-3,-1
O=C(Cn1nc(C(=O)O)c2ccccc2c1=O)Nc1cccc(S(=O)(=O)N2CCCC2)c1,13,-7,-1,-4,10
COc1ccc(-c2nc3ccccn3c2NCc2ccc3c(c2)OCO3)cc1,8,2,-12,-8,5
SMILES,CCR6 antagonist,CXCR6 inh,EBI2 block,APJ antagonist,APJ ag
COc1ccc(-c2nnc(SCc3nnc(-c4ccccc4)o3)n2-c2ccccc2)cc1,23,4,27,10,0
COc1ccc(S(=O)(=O)N(C)C[C@H]2OCc3cn(nn3)CCCC(=O)N([C@@H](C)CO)C[C@@H]2C)cc1,nt,1,-7,nt,nt
N#C/C(=C\c1cccc([N+](=O)[O-])c1)C(=O)NCc1ccc(Cl)cc1,nt,65*,17,nt,nt
C/C=C(/CCC1NCCc2c1[nH]c1ccccc21)[Si](C)(C)C (stereo unspecified),51*,19,3,nt,nt
O=C(NC(Nc1nc2ccc([N+](=O)[O-])cc2s1)(C(F)(F)F)C(F)(F)F)c1ccccc1Cl,56*,29,15,30,-4
CCOC(=O)C1(C)CCCN1C(=O)c1ccc(N(C)C)cc1 (stereo unspecified),nt,-2,1,nt,nt
C=C1C(=O)OC2CC1C(OC(C)=O)CC(C)=CCCC(C)=CCCC2(C)O (stereo unspecified),nt,-5,51*,nt,nt
Cc1ccc(S(=O)(=O)CCC(=O)c2cccc([N+](=O)[O-])c2)cc1,59*,18,-2,14,-3
